The full list was thinned out, with hits kept by preference.
Diaph act CS: diaphorase activation or chemical reduction counter-screen | Diaphorase/resazurin coupled assay, resorufin fluorescence, 16 min; hits give high values; 1 = vehicle wells, 0 = NADH-free wells | activation factor at 20 µM | hit rate 0.005% among 190,000;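 active = diaphorase activity raised at least twofold by the compound at 20 µM; inactive = activation factor below 2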
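Test system: Clostridium kluyveri diaphorase, purified enzyme. Buffer or medium: 50 mM HEPES pH 7.4 buffer plus MgCl2 and Tween 20. Also added: 0.114 mM NADH and 0.1 mM resazurin, final amounts. Dosing: compound 20 µM once, DMSO 1%. Schedule: 16 min enzyme reaction, ambient temperature. Detection: fluorescence of resorufin, 544 nm excitation, 590 nm emission.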
G6PDH counter: inhibits Leuconostoc G6PDH, flagging false hits in G6PDH-based assays; Purified L. mesenteroides G6PDH, diaphorase/resazurin coupled fluorescence, 45 min; inhibition, % at 5 µM; hit rate 0.12% among 200,000; AID 1020
Diaph inh CS: inhibits diaphorase or chemically oxidizes, flagging diaphorase assay artifacts | hit rate 0.69% among 190,000 | diaphorase resazurin-to-resorufin fluorescence, NADH, 16 min; bacterial (C. kluyveri) enzyme, not human | inhibition, % at 20 µM;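 active = primary screen inhibition at 20 µM above a set limit, cut at about 50% in these data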
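Test system: bacterial diaphorase enzyme (C. kluyveri); Quantity: 0.14 U/mL diaphorase, enzyme working solution; Times: reaction incubation of 16 min at room temperature; Measured by: fluorescence of resorufin formed from resazurin, Ex 544/Em 590 nm; Benchmarks: positive control minus NADH, DMSO neutral control.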
L major viab: reduces viability of Leishmania major promastigotes; resazurin fluorescence viability; inhibition, % at 10 µM; hit rate 9% among 200,000;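 also: promastigotes grown with compound for 44 hours at 28 °C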
PfG6PD inh: PfG6PD (Plasmodium falciparum) enzyme inhibition; inhibition, % at 20 µM; PfGluPho enzyme, NADPH resazurin-diaphorase fluorescence; AID 504690; hit rate 0.78% among 350,000;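 active = inhibition reaching at least a set limit at 20 µM in the primary screen, cut at about 59% in these data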
DTT redox prof: compounds producing H2O2 with reducing agent – biochemical, NIH compound library profiling, artefact control for MLSCN library redox annotation, primary screen. DTT-dependent redox cycling H2O2, phenol red/HRP absorbance; 100% = 100 µM peroxide control, 0% = buffer. hit rate 0.03% among 200,000. AID 878. activation, % at 10 µM;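 active = activation of at least 50% relative to the plate's high and low controls in the primary single-dose screen; inactive = activation below 50%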;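 also: compound incubated with DTT at 0.8 mM final as the reducing agent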
Numbers stand for hits; . = inactive; / = no result given. Rule as the data show it, unless noted: active = inhibition above about 50%; inactive = the rest.

SMILES | Diaph act CS | G6PDH counter | Diaph inh CS | L major viab | PfG6PD inh | DTT redox prof
Cc1ccc(NC(=O)CCNS(=O)(=O)c2ccc(Br)cc2)cc1S(=O)(=O)N1CCOCC1 | / | / | / | / | . | /
CCOc1cc(N2CCOCC2)c(OCC)cc1NC(=O)CN1CCSC1=O | / | / | / | / | . | /
Cn1c(-c2ccccc2)cnc1NCc1cc2c(cc1[N+](=O)[O-])OCO2 | . | . | . | 87 | . | .
OCCCCNCc1ccc(OCc2ccccc2Cl)cc1 | . | . | . | 97 | . | .
Cc1ccc(N(CC(=O)NCc2ccco2)C(=O)CCC(=O)Nc2nccs2)cc1C | / | / | / | / | . | /
COc1ccccc1NC(=O)C1=C(C)Nc2nnnn2C1c1cc(Br)ccc1OC (stereo not given) | . | . | . | 97 | . | .
Nc1cc[n+](CC(=O)c2ccc3c(c2)OCCO3)cc1 | . | . | . | 78 | . | .
COc1ccc(F)cc1C(=O)C1CCCN(Cc2cn(C)c3ccccc23)C1 (stereo not given) | . | . | . | 90 | . | .
CCC(C)NC(=S)N1CCN(Cc2ccc3c(c2)OCO3)CC1 (stereo not given) | . | . | . | . | . | .
COCc1ccc(CN2CCCC(CCC(=O)NCc3ccc(C)o3)C2)o1 (stereo not given) | . | . | . | . | . | .
Cc1oc(-c2cccc(Cl)c2)nc1CN1CCCC(C(=O)NCCCN2CCOCC2)C1 (stereo not given) | . | . | . | 101 | . | .
CCOC(=O)c1sc(NC(=O)c2cccs2)cc1C | . | . | . | . | . | .
Cc1ccc(OCC(O)CNC2CCCC2)c(C)c1 (stereo not given) | / | / | / | / | . | /
CCN(CC)CCOCCOC(=O)C1(c2ccccc2)CCCC1 | / | / | / | / | . | /
COc1ccccc1NC(=S)N(CCN1CCCCCC1)Cc1cccs1 | . | . | . | 57 | . | .
Cc1ccc(S(=O)(=O)N2CCOCC2)cc1NC(=O)c1cc(-c2ccccn2)nc2ccccc12 | / | / | / | / | . | /
Clc1ccc(-c2c[n+]3c(n2-c2ccccc2)SCC3)cc1 | . | . | . | 97.3 | . | .
Cc1cccc(N2CCN(C(=O)C3CCC(=O)N(C4CC4)C3)CC2)c1C (stereo not given) | / | / | / | / | . | /
O=C(NCCNc1ccc([N+](=O)[O-])cc1)c1cccc(Br)c1 | . | . | . | . | . | .
Cc1onc(-c2ccccc2Cl)c1C(=O)OCC(=O)c1c(N)n(C)c(=O)n(C)c1=O | . | . | . | . | . | .
COc1ccc(C(=O)O/N=C(\N)Cc2ccc(Cl)c(Cl)c2)cc1OC | . | . | . | 81 | . | .
COc1ccc(-n2c(SCC(=O)Nc3ccc4c(c3)OCO4)nc3c(c2=O)SCC3)cc1 | . | . | . | . | . | .
c1ccc(COc2cccc(CNCc3ccccn3)c2)cc1 | . | . | . | 96 | . | .
O=C(OCC(=O)N1CCc2ccccc21)c1ccccc1 | . | . | . | . | . | .
O=C(COc1ccc2c(c1)CCC2)N1CCc2ccccc21 | . | . | . | 51.7 | . | .
SMILES | Diaph act CS | G6PDH counter | Diaph inh CS | L major viab | PfG6PD inh | DTT redox prof
Cc1ccc(C)c(OCCCNC2CCCC2)c1C | . | . | . | 97 | . | .
Cc1ccccc1NC(=S)N1CCN(Cc2ccccc2)CC1 | . | . | . | . | . | .
COc1ccc(C(=O)OCC(=O)N2CCCC2=O)c(OC)c1 | . | . | . | . | . | .
O=C(Oc1cccc2cccnc12)c1cccc([N+](=O)[O-])c1 | . | 59 | . | . | . | .
CC1=C(C(=O)Nc2ccccc2)C(c2ccncc2)n2nnnc2N1 (stereo not given) | / | / | / | 57 | . | .
COc1ccccc1C(=O)OCC(=O)NC1CCCC1 | / | / | / | / | . | /
CC(=O)Nc1cc2cc(NS(=O)(=O)c3ccc(C)cc3)ccc2oc1=O | / | / | / | / | . | /
Nc1ccc2[nH]ncc2c1 | . | . | 58.5 | . | . | .
C#CCNC(=O)C1=C[C@@H](c2coc3ccccc3c2=O)C[C@@H](OCc2ccc(CO)cc2)O1 | . | . | . | . | . | .
CCN1CCN(c2cc(C)c3cc(NC(=S)N4CCCC4)ccc3n2)CC1 | . | . | . | . | . | .
N#CC(C#N)=C1NC2(CCCC2)Cc2ccccc21 | . | . | . | 85 | . | .
O=C(Cc1ccc(F)cc1)Nc1ccc2[nH]ncc2c1 | / | / | / | / | . | /
Cc1ccc(S(=O)(=O)NCC(=O)N(CC(=O)NCC2CCCO2)Cc2ccco2)cc1 (stereo not given) | / | . | / | . | . | .
COc1ccccc1C(=O)ON=C1c2ccccc2-c2ccccc21 | . | . | . | 50.8 | . | .
CN(C)C(=O)C(CCN1CCC(O)(c2ccc(Cl)cc2)CC1)(c1ccccc1)c1ccccc1 | . | . | . | 97 | . | .
Nc1ccc2c(c1)Nc1ccccc1CC2 | . | . | 61.5 | . | . | .
CCC(CC)C(=O)c1c[nH]c(C(=O)NCC2CCCO2)c1 (stereo not given) | . | . | . | . | . | .
O=[N+]([O-])c1cc(S(=O)(=O)NCCCN2CCOCC2)ccc1Cl | . | . | . | 98.7 | . | .
O=C(CCC1CCCN(Cc2ccc3c(c2)OCCO3)C1)NCc1ccccc1F (stereo not given) | / | / | / | / | . | /
Cc1cccc(NC(=S)N2CCN(Cc3ccc4c(c3)OCO4)CC2)c1C | . | . | . | 90 | . | .
CCOc1ccc(OCCNC2CCCC2)cc1 | . | . | . | 84 | . | .
Cc1ccc(NCCC(=O)c2cccc([N+](=O)[O-])c2)cc1 | . | . | . | 100 | . | .
CC(C)(C)C(=O)NCCN1C(=O)S/C(=C\c2ccc([N+](=O)[O-])cc2)C1=O | . | . | . | 57 | . | .
Cc1cc(Br)c(Oc2cc(NN3CCCCC3)c([N+](=O)[O-])cc2[N+](=O)[O-])c(Br)c1 | / | / | / | / | . | /
CCn1cc(C(=O)NCCCN2CCN(C)CC2)c(=O)c2cc(S(=O)(=O)N3CCc4ccccc4C3)ccc21 | . | . | . | . | . | .
